“And” between values parts separate entries of the source, which are not always exact repeats. Identical values can stand only once. The source made the active and inactive calls.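 The calls were made as follows: active = compounds lowering the cell viability light signal with a fitted AC50 at most twice the top dose tested; inconclusive = flat fit with 30 to 70% inhibition, or poor fit; inactive = the rest.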

In general, AC50 refers to the concentration giving half of the maximal activity seen.

System in the first experiment: not listed separately
The experiment in a line: cytotoxicity in MALME3 melanoma cells – cell-based, CellTiter-Glo luminescence, dry powder samples, set 2, orthogonal assay for MITF inhibitor project, dose response (AID 624299). To be noted: MALME3 melanoma viability, CellTiter-Glo ATP luminescence, 24 h; at 35 µM (top of the series). The procedure, abridged: (§1)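 Measured by: CellTiter-Glo luminescence measuring cellular ATP | System: MALME3 melanoma cells | Doses: Multiple compound doses by pin transfer, day after seeding | Medium: Phenol-red-free IMDM with 10% FBS | Schedule: 37 °C compound incubation, 5 min RT before reading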
On the technique in general: In ATP-based viability assays light output follows the ATP content of the culture.
For `O=C(NC1=C(c2ccc(OC(F)(F)F)cc2)C(=O)c2ccccc2C1=O)c1ccc(Br)cc1`, the activity change, negative = inhibition is 2.43% (inactive).
With `COc1ccc(C2=C(NC(=O)c3ccc(OC)cc3-c3cccc(OC)c3)C(=O)c3ccccc3C2=O)cc1`, the activity change, negative = inhibition is -8.34% (inactive).
In the case of `COc1ccc(C2=C(NC(=O)c3ccc4ccccc4c3)C(=O)c3ccccc3C2=O)cc1`, the activity change, negative = inhibition was -7.26% (inactive).
With `O=C1C(NS(=O)(=O)c2ccc(Br)cc2)=C(N2CCN(c3ccccc3)CC2)C(=O)c2ccccc21`, the activity change, negative = inhibition was -51.2% (inactive).
For `O=C(NC1=C(N2CCN(c3ccccc3)CC2)C(=O)c2ccccc2C1=O)c1ccccc1`, the activity change, negative = inhibition was -8.35% (inactive).
With `O=C(NC1=C(c2ccc(Oc3ccccc3)cc2)C(=O)c2ccccc2C1=O)c1ccccc1`, the activity change, negative = inhibition was -15.3% (inactive).
In the case of `C=CCNC1=C(NCC=C)C(=O)c2ccccc2C1=O`, the activity change, negative = inhibition was 2.12% (inactive).

The test system of another experiment is MALME3 melanoma viability, CellTiter-Glo ATP luminescence, 24 h. The description is as above.
Settings: not given
Put shortly:
as §1
As to `CC1CCN(CC(CS(=O)(=O)c2ccc([N+](=O)[O-])cc2)N2CCC(C)CC2)CC1` (configuration not stated), the AC50 is 23 µM.
With `CCN1CCN(C2=C(NC(=O)c3ccccc3)C(=O)c3ccccc3C2=O)CC1`, the half-maximal activity concentration (AC50) was 3.93 µM.
As for `NC1=C(c2ccc(OC(F)(F)F)cc2)C(=O)c2ccccc2C1=O`, the AC50 is > 70 µM (inactive).
On the same count and under the same terms, with `CCN1CCN(C2=C(NC(=O)c3ccc(Br)cc3)C(=O)c3ccccc3C2=O)CC1` the figure was 1.79 µM; with `C=CCNC1=C(N2CCOCC2)C(=O)c2ccccc2C1=O`, 5.76 µM.
On to `C=CCNC1=C(Nc2ccccc2)C(=O)c2ccccc2C1=O`, for which the AC50 is > 70 µM (inactive).
As for `NC1=C(NC(=O)c2ccccc2)C(=O)c2ccccc2C1=O`, the half-maximal activity concentration (AC50) is 16.1 µM.
Regarding `O=C(NC1=C(c2ccc(OC(F)(F)F)cc2)C(=O)c2ccccc2C1=O)c1ccccc1F`, the AC50 is > 70 µM (inactive).
On the same count and under the same terms, as for `CN1CCN(C2=C(NS(=O)(=O)c3ccc(Br)cc3)C(=O)c3ccccc3C2=O)CC1`, the figure is > 70 µM (inactive); as for `COc1ccc(C(=O)NC2=C(c3ccccc3)C(=O)c3ccccc3C2=O)cc1`, 28.3 µM.
Regarding `O=C1C(NCCCN2CCOCC2)=C(Nc2ccccc2)C(=O)c2ccccc21`, the AC50 is > 70 µM (inactive).
`O=C1C(NS(=O)(=O)c2ccc(Br)cc2)=C(N2CCOCC2)C(=O)c2ccccc21`: the AC50 is 23.4 µM.
Still for that read-out and setting: as for `COc1ccc(C2=C(NC(=O)c3cccc(OC)c3)C(=O)c3ccccc3C2=O)cc1`, the figure is 26.8 µM.
As for `O=C1C(Nc2ccccc2)=C(N2CCCCC2)C(=O)c2ccccc21`, the concentration at half-maximal activity (AC50) is 5.84 µM.
Still for that read-out and setting: as for `CCN1CCN(C2=C(NS(=O)(=O)c3cccs3)C(=O)c3ccccc3C2=O)CC1`, the figure is 14.9 µM; as for `COc1ccc(C2=C(NC(=O)c3ccc(Cl)cc3)C(=O)c3ccccc3C2=O)cc1`, 32 µM; as for `C=CCNC1=C(NCCN(CC)CC)C(=O)c2ccccc2C1=O`, 8.96 µM.
Take `O=C(NC1=C(N2CCCCC2)C(=O)c2ccccc2C1=O)c1ccccc1`: the AC50 was > 70 µM (inactive).
Same read-out and setting: with `CCN1CCN(C2=C(NS(=O)(=O)c3ccc(Br)s3)C(=O)c3ccccc3C2=O)CC1` the figure was 17.2 µM; with `CN1CCN(C2=C(NC(=O)c3ccc(Br)cc3)C(=O)c3ccccc3C2=O)CC1`, 1.93 µM.
On to `COC1=C(NS(=O)(=O)c2ccccc2)C(=O)c2ccccc2C1=O`, for which the AC50 is 13.4 µM.
The same measure, in the same setting: with `Cc1nc2ccccc2n1/N=C/c1ccc([N+](=O)[O-])s1` the figure was 11.3 µM; with `COc1ccc(S(=O)(=O)N(C(C)=O)c2ccc(OC(C)=O)c3ccccc23)cc1[N+](=O)[O-]`, 19.6 µM; with `O=C(NC1=C(N2CCOCC2)C(=O)c2ccccc2C1=O)c1ccc(Br)cc1`, 16.1 µM.
As to `CC(=O)N(C)C1=C(N2CCN(C)CC2)C(=O)c2ccccc2C1=O`, the concentration at half-maximal activity (AC50) was 1.96 µM.
The same measure, in the same setting: as for `O=C1C(NS(=O)(=O)c2ccc(Br)s2)=C(N2CCOCC2)C(=O)c2ccccc21`, the figure is 25.7 µM.
With `O=C(NC1=C(N2CCSCC2)C(=O)c2ccccc2C1=O)c1ccc(Br)cc1`, the AC50 was 20.8 µM.
Take `COc1cccc(C2=C(NC(=O)c3ccccc3)C(=O)c3ccccc3C2=O)c1`: the AC50 is 20.4 µM.
For `O=C1C(Nc2ccccc2)=C(N2CCN(c3ccccc3)CC2)C(=O)c2ccccc21`, the AC50 is > 70 µM (inactive).
As to `C=CCNC1=C(NC(=O)c2ccccc2)C(=O)c2ccccc2C1=O`, the AC50 was > 70 µM (inactive).
For `CC(=O)NC1=C(c2cccc(Cl)c2)C(=O)c2ccccc2C1=O`, the AC50 was 13.1 µM.
As for `NC1=CC(=O)c2ccccc2C1=O`, the AC50 is 7.89 µM.
In the case of `O=C(CNc1cccc2ccccc12)N/N=C/c1ccc([N+](=O)[O-])o1`, the AC50 was 22.8 µM.
As to `O=C(NC1=C(N2CCOCC2)C(=O)c2ccccc2C1=O)c1ccccc1`, the AC50 was 24.4 µM.
On to `C=CCNC1=C(N2CCN(CC)CC2)C(=O)c2ccccc2C1=O`, for which the AC50 was 17.9 µM.
With `C=CCNC1=C(NCCCN(CC)CC)C(=O)c2ccccc2C1=O`, the half-maximal activity concentration (AC50) was 16.2 µM.
For the molecule `C=CCNC1=C(N2CCN(C)CC2)C(=O)c2ccccc2C1=O`, the AC50 is 19.1 µM.
Same read-out and setting: with `C=C1C(=O)OC2C1CC/C(C)=C\CCC1(C)OC21` (configuration not stated) the figure was 22.9 µM; with `CCN(CC)CCCNC1=C(Nc2ccccc2)C(=O)c2ccccc2C1=O`, 25.5 µM; with `O=C(NC1=C(N2CCSCC2)C(=O)c2ccccc2C1=O)c1ccccc1`, 18.8 µM.
With `C=CCNC1=C(N2CCSCC2)C(=O)c2ccccc2C1=O`, the AC50 was 5.96 µM.
Same read-out and setting: as for `C[C@@H](NC1=C(Nc2ccccc2)C(=O)c2ccccc2C1=O)c1ccccc1`, the figure is > 70 µM (inactive); as for `Cc1ccc(C(=O)NC2=C(c3ccccc3)C(=O)c3ccccc3C2=O)o1`, 23.7 µM.
As for `O=C1C=C(Nc2ccccc2)C(=O)c2ccccc21`, the AC50 is 2.18 µM.
Turning to `COc1ccc(C2=C(NC(=O)c3ccccc3Cl)C(=O)c3ccccc3C2=O)cc1`, the concentration at half-maximal activity (AC50) was 21.3 µM.
Same read-out and setting: as for `CCN1CCN(C2=C(N(C)C(C)=O)C(=O)c3ccccc3C2=O)CC1`, the figure is 2.5 µM.
Regarding `CCN1c2ccccc2NC2N=C(OC)C(c3ccccc3)C21` (configuration not stated), the AC50 is 6.63 µM.
For the molecule `CN1CCN(C2=C(NC(=O)c3ccccc3)C(=O)c3ccccc3C2=O)CC1`, the AC50 is 5.16 µM.
Consider `COc1cccc(-c2cc(C(=O)NC3=C(Cl)C(=O)c4ccccc4C3=O)ccc2OC)c1`, for which the AC50 is 16.3 µM.
Still for that read-out and setting: with `COc1ccc(C(=O)NC2=C(c3ccc(OC)cc3)C(=O)c3ccccc3C2=O)cc1` the figure was 23.1 µM; with `CCN1CCN(C2=C(NS(=O)(=O)c3ccc(Br)cc3)C(=O)c3ccccc3C2=O)CC1`, 20 µM.
Turning to `O=C1C(NS(=O)(=O)c2cccs2)=C(N2CCOCC2)C(=O)c2ccccc21`, the AC50 is 21.7 µM.
Consider `CCN1CCN(C2=C(Nc3ccccc3)C(=O)c3ccccc3C2=O)CC1`, for which the AC50 is 12.4 µM.
With `O=C(NC1=C(c2ccccc2)C(=O)c2ccccc2C1=O)c1ccccc1`, the half-maximal activity concentration (AC50) is 32.2 µM.
Regarding `CC(=O)NC1=C(c2ccc3c(c2)oc2ccccc23)C(=O)c2ccccc2C1=O`, the half-maximal activity concentration (AC50) was 22 µM.
For the molecule `O=C1C(NS(=O)(=O)c2ccccc2)=C(N2CCOCC2)C(=O)c2ccccc21`, the AC50 was 26.9 µM.
Consider `O=C1C(NS(=O)(=O)c2ccc(Br)cc2)=C(N2CCCCC2)C(=O)c2ccccc21`, for which the AC50 is 31.5 µM.
As for `O=C1C(Nc2ccccc2)=C(N2CCSCC2)C(=O)c2ccccc21`, the AC50 was > 70 µM (inactive).
Regarding `C=CCNC1=C(N(C)C(C)=O)C(=O)c2ccccc2C1=O`, the AC50 was 0.7 µM.
Still for that read-out and setting: as for `O=C1C(NS(=O)(=O)c2ccc(Br)cc2)=C(c2ccc(OC(F)(F)F)cc2)C(=O)c2ccccc21`, the figure is > 70 µM (inactive); as for `CCN(CC)CCCNC1=C(N(C)C(C)=O)C(=O)c2ccccc2C1=O`, 3.12 µM.
As for `COc1ccc(C2=C(NC(=O)c3ccccc3OC)C(=O)c3ccccc3C2=O)cc1`, the AC50 was > 70 µM (inactive).
`C=CCNC1=C(N2CCCCC2)C(=O)c2ccccc2C1=O`: the AC50 is 1.61 µM.
For the molecule `COc1ccc(C2=C(N)C(=O)c3ccccc3C2=O)cc1`, the AC50 was > 70 µM (inactive).
On the same count and under the same terms, as for `O=C(NC1=C(c2ccccc2)C(=O)c2ccccc2C1=O)c1ccc(Br)cc1`, the figure is > 70 µM (inactive); as for `COc1ccc(C2=C(NC(C)=O)C(=O)c3ccccc3C2=O)cc1`, 12 µM.
In the case of `CC(=O)NC1=C(c2ccc(Cl)cc2)C(=O)c2ccccc2C1=O`, the half-maximal activity concentration (AC50) is 13.9 µM.
For the molecule `CN1CCN(C2=C(NS(=O)(=O)c3ccc(Br)s3)C(=O)c3ccccc3C2=O)CC1`, the AC50 was 12.5 µM.
The same measure, in the same setting: as for `COc1ccc(C(=O)NC2=C(c3ccc(OC(F)(F)F)cc3)C(=O)c3ccccc3C2=O)cc1`, the figure is > 70 µM (inactive); as for `O=C(NC1=C(Cl)C(=O)c2ccccc2C1=O)c1ccccc1`, 5.7 µM.
For `O=C1C(Nc2ccccc2)=C(N2CCOCC2)C(=O)c2ccccc21`, the AC50 is 15.6 µM and 24.9 µM.
Consider `CN1CCN(C2=C(Nc3ccccc3)C(=O)c3ccccc3C2=O)CC1`, for which the AC50 was 16.4 µM.
As for `CC(=O)N(C)C1=C(N2CCOCC2)C(=O)c2ccccc2C1=O`, the concentration at half-maximal activity (AC50) was 7.36 µM.
For the molecule `O=C1C(NS(=O)(=O)c2ccc(Br)s2)=C(N2CCSCC2)C(=O)c2ccccc21`, the AC50 is 30.2 µM.
As for `C=CCNC1=C(Cl)C(=O)c2ccccc2C1=O`, the AC50 is 9.65 µM and 12.4 µM.
Consider `CN1CCN(C2=C(NS(=O)(=O)c3ccccc3)C(=O)c3ccccc3C2=O)CC1`, for which the AC50 is 7.3 µM.
Same read-out and setting: with `CN1CCN(C2=C(NS(=O)(=O)c3cccs3)C(=O)c3ccccc3C2=O)CC1` the figure was 11.7 µM; with `O=C(NC1=C(c2ccccc2)C(=O)c2ccccc2C1=O)c1ccco1`, 23.5 µM.
For `CC(=O)N(C)C1=C(N2CCCCC2)C(=O)c2ccccc2C1=O`, the AC50 was 4.94 µM.
Consider `CC(=O)NC1=C(c2ccccc2)C(=O)c2ccccc2C1=O`, for which the AC50 was 18.6 µM.

For the origin of these results see PubChem BioAssay AID624299 (Broad Institute, 2012).
